Runt-CBFb FRET: inhibitors of RUNX1 Runt–CBFb binding, primary screen, biochemical, FRET, Cerulean-Runt, Venus-CBFb, uHTS; Runt-related transcription factor 1 (Homo sapiens) + Core-binding factor subunit beta …; Cerulean-Runt/Venus-CBFb FRET ratio 530/480, 1 h; inhibition, % at 20 µM; 220,000 tested, 0.46% active; AID 1496, 2009;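 active means inhibition over about 50% at 20 µM in the single-dose screen, limit read from the data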;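 further: 0% = DMSO wells and 100% = excess unlabeled CBFb competitor control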
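Measured by: fluorescence energy transfer, 422 nm excitation, 530/480 nm emission; Assay system: Cerulean-Runt domain; Medium: Tris pH 7.5 buffer with BSA; Measure: loss of energy transfer signal; Controls: 5 µM unlabeled CBFb as full-inhibition high control; Incubation: protein complex preformed 1 h, compound exposure 1 h, room temperature, dark.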
Runt-SMMHC FRET: inhibitors of RUNX1 Runt–CBFb-SMMHC binding, primary screen, biochemical, FRET, Cerulean-Runt, Venus-CBFb-SMMHC, uHTS; AID 1434, 2008; Cerulean-Runt/Venus-CBFb-SMMHC FRET ratio 530/480, 1 h; inhibition, % at 20 µM; Runt-related transcription factor 1 (Homo sapiens) + Core-binding factor subunit beta …; 220,000 tested, 0.74% active;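 active means mean inhibition across duplicate retests at 20 µM reaching about 50%, limit read from the data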;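 further: 0% = DMSO wells and 100% = wells with excess untagged CBFb-SMMHC; inhibitors lower the FRET ratio by blocking Runt binding to CBFb-SMMHC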
Hck-Nef inh: inhibitors of Nef-activated human Hck kinase, primary screen, biochemical, Z-Lyte FRET, 384-well, Hck-YEEI; Recombinant Hck-YEEI plus Nef, Z-Lyte FRET kinase assay; AID 463187, 2010; inhibition, % at 20 µM; 220,000 tested, 0.68% active;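 active means Hck-Nef kinase inhibition above about 50%, limit read from the data; inactive means inhibition below that limit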;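 further: 0% = DMSO with Hck plus Nef and 100% = Hck alone without Nef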
Target sequence (P08631 whole entry, looked up): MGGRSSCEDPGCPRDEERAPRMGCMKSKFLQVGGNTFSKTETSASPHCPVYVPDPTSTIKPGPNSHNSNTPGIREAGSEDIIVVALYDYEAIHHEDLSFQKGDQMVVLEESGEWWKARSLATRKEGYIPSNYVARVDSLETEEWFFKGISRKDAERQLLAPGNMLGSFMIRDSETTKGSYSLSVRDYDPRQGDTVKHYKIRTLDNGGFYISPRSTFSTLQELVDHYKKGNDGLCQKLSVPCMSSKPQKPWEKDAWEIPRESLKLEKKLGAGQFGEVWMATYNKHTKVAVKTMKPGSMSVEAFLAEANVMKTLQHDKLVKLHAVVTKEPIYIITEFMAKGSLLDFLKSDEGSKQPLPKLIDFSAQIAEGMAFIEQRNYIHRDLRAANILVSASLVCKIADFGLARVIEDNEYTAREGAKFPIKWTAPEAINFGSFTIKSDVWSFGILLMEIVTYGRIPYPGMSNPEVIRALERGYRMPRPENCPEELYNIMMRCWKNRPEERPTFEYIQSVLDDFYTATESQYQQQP
RanGTP-Impb inh: inhibitors of RanGTP-importin-beta interaction, primary screen, biochemical, FRET, CFP-Ran, YFP-importin-beta, homogeneous; 300,000 tested, 1.1% active; cell-free CFP-Ran/YFP-importin-beta FRET ratio; inhibition, % (no concentration beside the values);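 active means more than half of the replicate wells show a fall in the fluorescence ratio signal beyond about 16%, limit read from the data, passing the limit was not always enough; inconclusive means exactly half of the replicate wells pass the set limit; inactive means fewer than half of replicates pass the limit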;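 further: 0% = DMSO wells and 100% = Ran loaded with GDP instead of GTP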
* = called active by the depositor; u = inconclusive; x = not tested or not shown. An excerpt weighted towards active compounds, which were near 1.9% of everything screened.

SMILES | Runt-CBFb FRET | Runt-SMMHC FRET | Hck-Nef inh | RanGTP-Impb inh
COc1ccc(N2C(=S)NC3N2C(=S)NC3(C)c2ccccc2)cc1 (stereo unspecified) | 12 | 3 | 27 | 2
Cc1ccc2nc(SCC(=O)N(CC(C)C)c3c(N)n(Cc4ccccc4)c(=O)[nH]c3=O)[nH]c2c1 | -1 | 2 | -46 | 1
CCN1CCc2c(sc(NC(=O)c3ccc(S(=O)(=O)N4CCCCCC4)cc3)c2C(=O)NC)C1 | x | x | x | 57*
O=C1C=C(O)c2cccc(O)c2C1=O | 7 | -6 | 25 | x
CN(C(=O)CSc1cc(C(=O)c2nccn2C)c2ccccc2n1)c1ccccc1 | 0 | 0 | 9 | -2
CCOC(=O)c1c(NC(=O)Cc2ccccc2)sc2c1CCN(C)C2 | x | x | x | 76*
O=S(=O)(Cc1ccccc1)N1CCN(c2ccccc2)CC1 | x | -4 | 2 | 59*
NC(=O)c1ccccc1NC(=O)COC(=O)C1(c2ccccc2)CC1 | x | x | x | 5
Cc1cc(C(=O)NNC(=O)/C=C/c2ccc(F)cc2)c(C)o1 | x | x | x | 2
COc1ccc(CN2CCCC(C(=O)c3cccc(OC(C)C)c3)C2)cc1Cn1cccn1 (stereo unspecified) | -1 | -4 | 18 | 4
O=C(CCCc1ccccc1)NCCS(=O)(=O)N1CCN(c2ccc(F)cc2)CC1 | x | x | x | 7
COc1ccc(N=Cc2nc(-c3ccco3)oc2O)cc1 | 1 | 5 | -1 | 20*
CCOC(=O)CNC(=O)CSc1nc(Cc2ccccc2)nc2ccccc12 | x | x | x | -3
COc1cc(-c2ccc3c(=O)c4ccccc4n(C)c3c2)cc(OC)c1OC | x | x | x | 57*
COc1ccc(C=Nc2cccnc2N)cc1 | x | x | x | 25*
O=S(=O)(O)c1cc(O)c2c(O)c(N=Nc3cc(Cl)ccc3O)c(S(=O)(=O)O)cc2c1 | x | x | x | 57*
Cc1cc(O)c(C=O)c2c1C(=O)Oc1c(CO)c(O)c3c(c1O2)C(O)OC3=O (stereo unspecified) | 53* | 40 | 33 | x
N#CC1=C(N)Oc2cc(N)ccc2C1c1ccc(Cl)cc1 (stereo unspecified) | x | x | x | 61*
CCOCCCNC(=S)NCCCNc1nc2ccc(C)cc2cc1C#N | 93* | 89* | 40 | x
O=C1NC(c2ccco2)Nc2sc3c(c21)CCN(Cc1ccccc1)C3 (stereo unspecified) | 49 | 59* | 12 | x
CCOC(=O)c1sc2nc(-c3ccccc3)ccc2c1N | 5 | 20 | 0 | 30*
O=C(O)c1ccc[n+](Cc2ccc([N+](=O)[O-])cc2)c1 | x | x | x | 12*
COc1ccc(C2(C)NC(=O)N(CC(=O)Nc3ccc(Br)c(C)c3)C2=O)cc1OC (stereo unspecified) | x | x | x | 21*
Cc1nc2ccccn2c1CN(C)C(=O)C1CCC(=O)N(CCc2cccc(F)c2)C1 (stereo unspecified) | x | x | x | -1
CCc1ccc2nc(NC(=O)c3ccc(N4C(=O)CCC4=O)cc3)sc2c1 | 1 | 0 | 22 | 6
SMILES | Runt-CBFb FRET | Runt-SMMHC FRET | Hck-Nef inh | RanGTP-Impb inh
CCN(CC)CCN1C(=O)C(O)=C(C(=O)c2cccs2)C1c1ccccn1 (stereo unspecified) | 5 | -2 | -20 | 68*
CCOC(=O)N1CCN(S(=O)(=O)c2ccc(C(=O)Nc3sc4c(c3C(N)=O)CCN(CC)C4)cc2)CC1 | x | x | x | 43*
CN(C)/C=C/c1c([N+](=O)[O-])c2ccc(O)cc2n1-c1ccccc1 | 7 | 4 | 104* | 1
CN1CCc2c(sc3c2C(=O)NC(c2ccc(-c4ccc(Cl)cc4)o2)N3)C1 (stereo unspecified) | 114* | 33 | 18 | 90*
Cn1c2ccccc2c(=O)c2cc(C#CC3(O)CCCCC3)ccc21 | x | x | x | 169*
Cn1cc(/C=N\O)nc2c(=O)n(-c3ccccc3)c(=O)nc1-2 | 84* | 95* | 30 | 33*
CC1CN(c2sc(S(C)(=O)=O)nc2S(=O)(=O)c2ccc(Cl)cc2)CC(C)O1 (stereo unspecified) | x | x | x | 16*
O=C(N/N=C/c1c(O)n(-c2ccccc2Cl)c(=O)c2ccccc12)c1cccnc1 | 20 | 86* | 0 | 3
COC(=O)/C=c1/s/c(=C(\C#N)C(=O)NCc2ccco2)n(-c2ccccc2)c1=O | 4 | -4 | 2 | -3
Oc1c(C=Nc2cccc3cccnc23)sc2ccccc12 | 35 | 18 | 1 | 39*
COCCCNC(=S)NCCNc1nc2c(C)c(C)ccc2cc1C#N | 32 | 64* | 22 | x
Nc1nc(-c2ccccn2)nc(N)c1Cc1ccc(Cl)cc1Cl | 1 | 0 | 17 | u
CN(C)c1ccc(C(CNC(=O)COc2ccc(Cl)cc2)N2CCCC2)cc1 (stereo unspecified) | x | x | x | 0
O=C1NC(=S)N/C1=C/c1ccc2c(c1)OCO2 | x | x | x | 4
CCCCNC(=O)c1cc2c(=O)n3cccc(C)c3nc2s1 | x | x | x | -2
Cc1ccccc1OCC(=O)Nc1c2c(nn1C(C)(C)C)CS(=O)(=O)C2 | x | x | x | 5
O=Cc1cn(-c2ccccc2)nc1-c1cc2c(ccc3ccccc32)oc1=O | -41 | 20 | 24 | x
CC(=O)c1cccc(NC(=O)Nc2c(C)nn(C)c2C)c1 | 0 | -1 | 0 | 63*
Cc1ccc(-n2c(=O)c3sccc3n(Cc3cc(=O)n4cc(Cl)ccc4n3)c2=O)cc1F | 0 | 0 | 4 | 2
COC(=O)c1c(NC(=O)CCS(=O)(=O)c2ccccc2)sc2c1CCN(C)C2 | x | x | x | 79*
O=C1c2ccccc2C(=O)C1c1ccnc2ccccc12 | -21 | -82 | 10 | -5
COc1cc(-c2cc3nc4ccccc4n3c(N)c2C#N)cc(OC)c1OC | 7 | 15 | 50 | 25*
COc1ccc(C=O)cc1CSc1ncccc1C(=O)O | x | x | x | 1
CCN1CCc2nc(NC(=O)c3ccc(S(=O)(=O)N(C)C)cc3)sc2C1 | 2 | 3 | -10 | -2
COc1cccc(NC2=CC(=O)CC(C)(C)C2)c1 | 0 | 2 | 0 | 10
COc1cc(/C=C(\C#N)C(=O)NCc2cccs2)ccc1O | 23 | 58* | -2 | 4
CCCCNc1cc(Cl)nc(N)n1 | 5 | 8 | 0 | 40*
Cc1ccc(-c2nc(C=Nc3ccc(O)cc3)c(O)o2)cc1 | -6 | -20 | 33 | 22*
Nc1ccc(C(=O)Nc2cccc(NC(=O)c3ccc(N)cc3)c2)cc1 | x | x | x | 2

Bioassay records as filed in PubChem.
